PubChem BioAssay AID588417 (The Scripps Research Institute Molecular Screening Center, 2011)
Calls of active or inactive are those of the source.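 The calls were made as follows: active = IC50 at or below 1 µM; inactive = IC50 above 1 µM.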

Biological target: Protein-arginine deiminase type-4 (Homo sapiens) (UniProt Q9UM07)
Assay: PAD4 enzyme inhibition, citrulline production – biochemical, colorimetric substrate assay, assay provider data, 0-15 µM, late-stage follow-up (AID 588417)
Details: recombinant PAD4, BAEE substrate, citrulline colorimetric absorbance
Procedure, shortened: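 Material: recombinant PAD4 protein; Input: 0.2 µM PAD4; Reagent: BAEE substrate at 10 mM; Schedule: 15 min pretreatment plus 15 min reaction, 37 °C; Detection: absorbance at 540 nm after diacetyl monoxime/thiosemicarbazide color development; Replicates: duplicate measurements at each compound concentration.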

Sequence of Protein-arginine deiminase type-4 (Homo sapiens) (Q9UM07 whole entry, looked up): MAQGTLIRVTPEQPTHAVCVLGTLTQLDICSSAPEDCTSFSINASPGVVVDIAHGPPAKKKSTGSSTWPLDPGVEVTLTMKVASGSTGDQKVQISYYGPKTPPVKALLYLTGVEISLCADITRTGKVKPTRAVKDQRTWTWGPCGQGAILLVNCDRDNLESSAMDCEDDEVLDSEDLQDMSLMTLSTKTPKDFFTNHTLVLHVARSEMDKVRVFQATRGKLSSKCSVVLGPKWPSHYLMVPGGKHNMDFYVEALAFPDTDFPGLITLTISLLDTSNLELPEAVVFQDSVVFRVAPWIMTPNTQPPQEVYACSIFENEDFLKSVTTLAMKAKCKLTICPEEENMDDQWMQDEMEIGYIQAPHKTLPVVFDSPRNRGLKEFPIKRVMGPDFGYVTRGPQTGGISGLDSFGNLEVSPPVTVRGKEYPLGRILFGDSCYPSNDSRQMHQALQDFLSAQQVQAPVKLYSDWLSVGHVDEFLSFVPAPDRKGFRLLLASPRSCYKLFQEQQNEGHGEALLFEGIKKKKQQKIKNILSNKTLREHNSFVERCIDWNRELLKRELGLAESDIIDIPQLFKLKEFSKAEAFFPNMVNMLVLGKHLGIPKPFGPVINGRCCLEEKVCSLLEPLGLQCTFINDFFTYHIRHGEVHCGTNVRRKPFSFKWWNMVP

- IC50: inactive
Compound: COC1=C(Br)C(=O)c2nc(-c3ccccn3)ccc2C1=O
